Experimental data reported in ChEMBL document CHEMBL1126114, “A novel orally active inhibitor of IL-1 generation: synthesis and structure-activity relationships of 3-(4-hydroxy-1-naphthalenyl)-2-propenoic acid derivatives” (J Med Chem, 1992).

Columns and labels:
Format in all cases: functional
[1] = tested on: Rattus norvegicus; assay: Inhibitory activity against Granuloma on CMC-LPS air-pouch model at 10 mg/kg by oral administration
In short: (§1)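 Rat CMC-LPS air pouch (air, 2% CMC-Na, then LPS 5 ng). Oral dosing in 0.5% methyl cellulose 2 h before LPS. Granuloma wet weight determined 5 days after LPS; % inhibition versus control, with an LPS-free group included.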

[2] = tested on: Rattus norvegicus; assay: Inhibitory activity against PGE-2 on CMC-LPS air-pouch model at 10 mg/kg by oral administration
In short: (§2)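 Rat CMC-LPS air pouch (air, 2% CMC-Na, then LPS 5 ng). Oral dosing in 0.5% methyl cellulose 2 h before LPS. PGE2 in the exudate supernatant collected 4 h after LPS, measured by radioimmunoassay.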

[3] = tested on: Rattus norvegicus; assay: % inhibition against arthritis on adjuvant-untreated paw in rats at 5 mg/kg by oral administration
In short: (§3)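 Adjuvant arthritis in rats; drug given orally once daily from the first day of adjuvant treatment. Swelling of the adjuvant-untreated paw measured by plethysmometer on day 15 after adjuvant; % inhibition versus control. Mean ± SEM of 6–10 animals; significance versus control.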

[4] = tested on: Rattus norvegicus; assay: Inhibitory activity against Granuloma on CMC-LPS air-pouch model at 2.5 mg/kg by oral administration; in short: as §1
[5] = tested on: Rattus norvegicus; assay: Inhibitory activity against IL-1 on CMC-LPS air-pouch model at 2.5 mg/kg by oral administration
In short: (§4)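 Rat CMC-LPS air pouch: air s.c., 2% CMC-Na 24 h later, LPS 5 ng 24 h after that. Compound given orally in 0.5% methyl cellulose 2 h before LPS. Exudate collected at 4 h; IL-1 (extra- plus intracellular) read by LAF assay against a recombinant human IL-1α curve.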

[6] = tested on: Rattus norvegicus; assay: The compound was tested for IL-1 generation on CMC-LPS air-pouch model at 2.5 mg/kg by oral administration
In short: (§5)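 Rats got 10 mL subcutaneous dorsal air, then 6 mL sterile 2% (w/v) CMC-Na in saline into the pouch 24 h later, then 5 ng LPS in 0.5 mL saline 24 h after that. Compound given orally as a suspension in 0.5% methyl cellulose 2 h before LPS. Exudate collected 4 h after LPS. Extra- plus intracellular IL-1 measured by LAF assay against a human recombinant IL-1α curve. Percent inhibition versus control; five rats per group.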

[7] = tested on: Rattus norvegicus; assay: Inhibitory activity against PGE-2 on CMC-LPS air-pouch model at 2.5 mg/kg by oral administration; in short: as §2
[8] = tested on: Rattus norvegicus; assay: Inhibitory activity against IL-1 on CMC-LPS air-pouch model at 10 mg/kg by oral administration; in short: as §4
[9] = tested on: Rattus norvegicus; assay: Inhibitory activity against Granuloma on CMC-LPS air-pouch model at 3 mg/kg by oral administration; in short: as §1
[10] = tested on: Rattus norvegicus; assay: The compound was tested for Granuloma generation on CMC-LPS air-pouch model at 3 mg/kg by oral administration; in short: as §1
[11] = tested on: Rattus norvegicus; assay: Inhibitory activity against IL-1 on CMC-LPS air-pouch model at 3 mg/kg by oral administration; in short: as §4
[12] = tested on: Rattus norvegicus; assay: % inhibition against arthritis on adjuvant-untreated paw in rats at 1 mg/kg by oral administration; in short: as §3
[13] = tested on: Rattus norvegicus; assay: The compound was tested for IL-1 generation on CMC-LPS air-pouch model at 3 mg/kg by oral administration; in short: as §5
[14] = tested on: Rattus norvegicus; assay: Inhibitory activity against PGE-2 on CMC-LPS air-pouch model at 3 mg/kg by oral administration; in short: as §2

| SMILES | inhibition in vivo at 10 mg/kg [1] [%] | inhibition in vivo at 10 mg/kg [2] [%] | inhibition in vivo at 5 mg/kg [3] [%] | inhibition in vivo at 2.5 mg/kg [4] [%] | inhibition in vivo at 2.5 mg/kg [5] [%] | IL-1 level [6] [units/mL] | inhibition in vivo at 2.5 mg/kg [7] [%] | inhibition in vivo at 10 mg/kg [8] [%] | inhibition in vivo at 3 mg/kg [9] [%] | Wet weight [10] [g] | inhibition in vivo at 3 mg/kg [11] [%] | inhibition in vivo at 1 mg/kg [12] [%] | IL-1 level [13] [units/mL] | inhibition in vivo at 3 mg/kg [14] [%] |
| --- | --- | --- | --- | --- | --- | --- | --- | --- | --- | --- | --- | --- | --- | --- |
| C[C@]12C=CC(=O)C=C1CC[C@@H]1[C@@H]2[C@@H](O)C[C@@]2(C)[C@H]1CC[C@]2(O)C(=O)CO [PREDNISOLONE] | 88 | 86 | 44.4 | 48 | 34 | 596 | 69 | 64 | – | – | – | – | – | – |
| COc1ccc2c(c1)c(CC(=O)O)c(C)n2C(=O)c1ccc(Cl)cc1 [INDOMETHACIN] | – | – | – | – | – | – | – | – | < 25 | 2.08 | < 25 | 47.8 | 995 | 97 |
